The structures appear in SMILES notation.

Test [1] deals with B16. The test is described as follows: The compound was tested for inhibition of B16-BL6 melanoma cells growing in culture with 0.25 mM DFMO. Format: functional, cell-based. The note with it: Mus musculus.
Test [2] has as its system B16. The test is described as follows: The compound was tested for inhibition of B16-BL6 melanoma cells growing in culture. Format: functional, cell-based. The conditions noted are these: Mus musculus.
In test [3] the test system is B16. The test is described as follows: The compound was tested in vitro for inhibition of cell growth on the B16-BL6 melanoma cells at 0.0(mM)conc. Format: functional, Mus musculus.
Test [4] deals with B16. The test is described as follows: The compound was tested in vitro for inhibition of cell growth on the B16-BL6 melanoma cells at 0.1(mM)conc. Format: functional, Mus musculus.
The test system of test [5] is B16. Description: The compound was tested in vitro for inhibition of cell growth on the B16-BL6 melanoma cells at 0.25(mM)conc. Format: functional, Mus musculus.
Test [6] concerns B16. The test is described as follows: The compound was tested in vitro for inhibition of cell growth on the B16-BL6 melanoma cells at 0.5(mM)conc. Format: functional, Mus musculus.
Test [7] relates to B16. Description: The compound was tested in vitro for inhibition of cell growth on the B16-BL6 melanoma cells at 0.75(mM)conc. Format: functional, Mus musculus.
For test [8], the system named is B16. The test is described as follows: The compound was tested in vitro for inhibition of cell growth on the B16-BL6 melanoma cells at 1.0(mM)conc. Format: functional, Mus musculus.
The subject of test [9] is B16. Description: The compound was tested on [3H]spermidine uptake into BL6 cells at 0.5(mM)conc. Format: functional, Mus musculus. In short, it runs like this:
(§1)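 B16-BL6 melanoma cells were grown in DMEM with 10% heat-inactivated FBS, pyruvate, nonessential amino acids, glutamine, vitamins and 5 μg/mL insulin at […] in 5% CO2. They were pretreated with DFMO at 0–1.0 mM, then [3H]spermidine uptake was read as cpm per million cells. Values are mean ± SEM, compared by Duncan's and LSD tests.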

The subject of test [10] is B16. The test is described as follows: The compound was tested on [3H]-spermidine uptake into BL6 cells at 0.75(mM)conc. Format: functional, Mus musculus. In short, it runs like this: as §1
The test system of test [11] is B16. Description: The compound was tested on [3H]spermidine uptake into BL6 cells at 1.0(mM)conc. Format: functional, Mus musculus. In short, it runs like this: as §1
For test [12], the system named is B16. The test is described as follows: The compound was tested on spermidine content of the cells at 0.1(mM)conc. Format: functional, Mus musculus. The method, boiled down: (§2)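 B16-BL6 cells were cultured in supplemented DMEM and pretreated with DFMO at 0–1.0 mM. Cells were PBS-washed and pelleted, then extracted in 0.3 M perchloric acid with 1,6-hexanediamine internal standard (10 nmol per million cells). Extracts were benzoylated before the column and run by reversed-phase HPLC on a C8 cartridge at ambient temperature, 1.5 mL/min. Quantitation used a 0.05–10 nmol/mL standard curve.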

The test system of test [13] is B16. Description: The compound was tested on spermidine content of the cells at 0.25(mM)conc. Format: functional, Mus musculus. The method, boiled down: as §2
In test [14] the test system is B16. The test is described as follows: The compound was tested on spermidine content of the cells at 0.5 mM) conc. Format: functional, Mus musculus. The method, boiled down: as §2
For test [15], the system named is B16. The test is described as follows: The compound was tested on spermidine content of the cells at 0.75(mM)conc. Format: functional, Mus musculus. In short, it runs like this: as §2
Test [16] deals with B16. Description: The compound was tested on spermidine content of the cells at 1.0(mM)conc. Format: functional, Mus musculus. The method, boiled down: as §2
For test [17], the system named is B16. The test is described as follows: The compound was tested on [3H]spermidine uptake into BL6 cells at 0.0(mM)conc. Format: functional, Mus musculus. In short, it runs like this:
as §1

For test [18], the system named is B16. Description: The compound was tested on [3H]-spermidine uptake into BL6 cells at 0.1(mM)conc. Format: functional, Mus musculus. The method, boiled down: as §1
In test [19] the test system is B16. Description: The compound was tested on spermidine content of the cells at 0.0(mM)conc. Format: functional, Mus musculus. The method, boiled down:
as §2

Test [20] relates to B16. Description: The compound was tested on [3H]spermidine uptake into BL6 cells at 0.25(mM)conc. Format: functional, Mus musculus. In short, it runs like this:
as §1

Consider `CC(=O)NCCc1ccc(O)c(O)c1`, for which the IC50 in [1] is 2060 µM; in test [2], 1220 µM.
For the molecule `NCCCNC(CCCN)C(=O)NCCc1ccc(N(CCCl)CCCl)cc1` (stereo unspecified), the IC50 in test [1] is 512 µM; in test [2] it was 333 µM.
Taken in the same sequence, the figures for `NCCCNC(CCCN)C(=O)NCCc1ccc(O)c(O)c1` (stereo unspecified) were 1310 µM and 1230 µM.
Take `O=C(O)CCCc1ccc(N(CCCl)CCCl)cc1` [CHLORAMBUCIL]: the IC50 stood at 280 µM in test [1] and 220 µM in [2].
Take `NCCCC(N)(C(=O)O)C(F)F` (stereo unspecified) [EFLORNITHINE]: the Cell growth in [3] is reported as 2430000 number of cells ml-1; in [4], 2180000 number of cells ml-1; in test [5] it was 1940000 number of cells ml-1; in test [6] it was 1090000 number of cells ml-1; in test [7] it was 1330000 number of cells ml-1; in [8], 1480000 number of cells ml-1. The cpm/million cells amounted to 214540 in [9]; 226404 in test [10]; 250160 in test [11]; 146600 in test [17]; 221610 in test [18]; 219910 in test [20]. The Spermidine concentration is 0.6 nM (10e6*cells)-1 in [12]; 0.34 nM (10e6*cells)-1 in [13]; 0.55 nM (10e6*cells)-1 in test [14]; 0.52 nM (10e6*cells)-1 in test [15]; 0.35 nM (10e6*cells)-1 in test [16]; 2.07 nM (10e6*cells)-1 in test [19].

The record behind these values is ChEMBL document CHEMBL1125356, “Synthesis and evaluation of novel spermidine derivatives as targeted cancer chemotherapeutic agents” (J Med Chem, 1992).
